From PubChem BioAssay AID651952 (The Scripps Research Institute Molecular Screening Center, 2012)
The whole screen tested about 2,400 compounds, of which about 940 (39%) were called active. A selection follows. A number with no mark means an inactive call.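 Rule for the calls: active = inhibition above the plate's mean compound inhibition plus 3 SD, computed per plate (cut at about 22% in these data); inactive = the rest.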

Experiment: reduced calcium signal in Ga16 cells – fluorescence, CHO-Ga16 cells, counter-screen for TAAR1 agonist project (AID 651952);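 note: 0% = EC80 ATP with DMSO and 100% = DMSO wells without ATP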
Conditions: CHO-Ga16 ATP-induced calcium, Fluo-8 fluorescence; at 3 µM; hits give high values
How it was run: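 System: parental CHO cells stably overexpressing Gα16, lacking hTAAR1; dosing: one dose, 3 µM final; times: 17–24 h seeding, Fluo-8 75 min 37 °C, 30 min RT; measured by: Fluo-8 calcium fluorescence; evaluation: percent inhibition from peak-to-pre-ATP-basal fluorescence ratio, scaled between controls; benchmarks: high control DMSO alone, low control ATP EC80 with DMSO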

| Compound | inhibition |
| --- | --- |
| CCC(C(=O)Nc1ccc(C(C)C)cc1)c1ccccc1 (stereo unspecified) | 68% (active) |
| O=c1cnnc(Nc2ccccc2)[nH]1 | 7.9% |
| O=C(Nc1ccc(F)cc1)Nc1nnc([C@H]2C[C@H](O)[C@@H](CO)O2)s1 | 2.16% |
| O=C1CCCC(O)=C1C=NCCc1ccccc1 | 1.71% |
| CCCc1ccc(OCC(=O)NNC(=S)NC(=O)c2ccco2)cc1 | 50.6% (active) |
| COc1ccc(C(N)c2csc(NC(=O)Nc3cccc(C(F)(F)F)c3)n2)cc1 (stereo unspecified) | 41.8% (active) |
| NC(=O)C1=C[C@H](c2csc3ccccc23)C[C@H](OCc2ccc(CO)cc2)O1 | 36.5% (active) |
| O=C(c1noc2c1CCCC2)N1CCc2ccccc2C1 | 2.82% |
| CCc1ccccc1S(=O)(=O)Cc1ccc(C(=O)NCCc2ccccc2)o1 | 8.92% |
| Nc1cccc2c1C(=O)N(Cc1nnc(-c3ccccc3Br)o1)C2=O | 7.55% |
| COc1ccc(C(=O)NNC(=S)NC(=O)c2ccccc2)cc1 | 44.3% (active) |
| Cc1cc(=O)oc2c(C)c(OCC(=O)NCCN3CCOCC3)ccc12 | 7.14% |
| c1ccc2c(c1)C(=NC1CCCCC1)NC2=NC1CCCCC1 | 26.3% (active) |
| CCCC1CCC(=NNC(=S)NCCc2ccccc2)CC1 (stereo unspecified) | 13.2% |
| CCCSc1nc2c(c(=O)n(C)c(=O)n2C)n1Cc1ccc(C)cc1 | 20.4% |
| CC(Oc1ccc2ccccc2c1)C(=O)NNC(=S)NC(=O)c1ccco1 (stereo unspecified) | 52.4% (active) |
| O=C(Nc1ccc(Cl)cc1)N1CCc2[nH]c3ccccc3c2C1 | 14.7% |
| C[C@H](NC(=O)c1ccccc1)C(=O)OCC(=O)c1c[nH]c2ccccc12 | -1.32% |
| O=C(Nc1ccccc1)Nc1nnc(COc2ccccc2F)s1 | 27.2% (active) |
| O=C1C=C(c2ccc(Cl)cc2)C(=O)N1Nc1ccccc1 | 79.5% (active) |
| COc1ccc2c(c1)OC(O)(C(F)(F)C(F)F)CC2=O (stereo unspecified) | 17.6% |
| COc1ccc(OC)c(NC(=S)N2CCc3ccccc3C2)c1 | 5.63% |
| COc1ccc(NC(=O)C(=O)NCC(c2ccco2)N2CCc3ccccc3C2)cc1 (stereo unspecified) | 9.37% |
| COc1ccc(CC(N)c2csc(NC(=O)Cc3ccccc3)n2)cc1 (stereo unspecified) | 20.4% |

| Compound | inhibition |
| --- | --- |
| CCCCCc1c(-c2cccc(Br)c2)ncn1CCc1ccccc1OC | 25.3% (active) |
| C#CCOc1ccc(/C=C2/C(=O)NN(c3ccccc3)C2=O)cc1OC | 9.41% |
| O=Cc1c(NCCc2cccc(F)c2)c2ccccc2[nH]c1=O | 5.51% |
| COc1ccc(C(=O)CN2C(=O)NC(C)(c3ccc(C)cc3)C2=O)cc1OC (stereo unspecified) | 12.3% |
| COc1ccc(C(=O)NC(=S)NNC(=O)CCc2ccccc2)cc1 | 58.5% (active) |
| O=C(NCCc1ccccc1)C(=O)NCC1OCCN1S(=O)(=O)c1cccs1 (stereo unspecified) | 10.6% |
| Cc1ccc(Cl)cc1N1CCN(C(=O)c2cccc3c(=O)c(C)c(-c4ccccc4)oc23)CC1 | 69.8% (active) |
| CN(C)CCCN(C(=O)c1ccc(S(=O)(=O)N2CCCc3ccccc32)cc1)c1nc2ccc(F)cc2s1 | 43.4% (active) |
| CC(=O)Nc1ccccc1Sc1ccc2c3c(cccc13)C(=O)N(c1ccc(C)cc1)C2=O | 2.83% |
| CC(NC(=O)c1cc(-c2ccccc2)on1)c1ccccc1 (stereo unspecified) | 17.1% |
| O=C(O)C1C2C=CC(O2)C1C(=O)NCCc1cccc(Cl)c1 (stereo unspecified) | 7.32% |
| Cn1c(=O)c(=O)n(C)c2cc(S(=O)(=O)NCCc3ccccc3)ccc21 | -3.68% |
| S=C(NCCc1ccccc1)N1CCn2cccc2C1c1ccncc1 (stereo unspecified) | 21.8% (active) |
| CCCn1c(O)c(CN2CCCC(C)C2)c(C)c(C#N)c1=O (stereo unspecified) | 11.4% |
| CCCCOc1ccc(CSC(=N)N)cc1[N+](=O)[O-] | 17.7% |
| NC(c1ccccc1)c1csc(NC(=O)Nc2cccc(C(F)(F)F)c2)n1 (stereo unspecified) | 48% (active) |
| NC(Cc1ccccc1)c1csc(Nc2cc(Oc3ccccc3)ncn2)n1 (stereo unspecified) | 34.3% (active) |
| Cc1ccccc1NC(=S)NC(=O)Cc1ccc(Cl)cc1 | 44.5% (active) |
| c1ccc2c(c1)OCC(CNc1ncnc3nc[nH]c13)O2 (stereo unspecified) | 103% (active) |
| Oc1ccc2ccc3cccc[n+]3c2c1 | 33.9% (active) |
| O=C(/C=C/[C@H]1O[C@@H](n2cnc3c(NC(=O)c4ccccc4)ncnc32)[C@H](O)[C@@H]1O)NCc1ccccc1 | 7.32% |
| COc1ccc(OC)c(C(c2nnnn2C(C)(C)C)N2CCc3ccccc3C2)c1 (stereo unspecified) | 2.14% |
| O=C(CSc1nc(-c2ccco2)cc(C(F)(F)F)n1)NCc1cccs1 | 3.17% |
| COCCCn1c(Cc2csc(Nc3cccc(Cl)c3)n2)nnc1SCC(=O)OC1CCCCC1 | 6.89% |

| Compound | inhibition |
| --- | --- |
| COc1ccc(Cl)cc1C(=O)NNC(=S)NC(=O)/C=C/c1ccco1 | 55.5% (active) |
| CCCCCCCCCCOC(=O)Cn1c(COc2ccc(C)cc2)[n+](C)c2ccccc21 | 75.9% (active) |
| Nc1nnn(CC(=O)N/N=C/c2ccccc2)n1 | 0.58% |
| Cc1onc(-c2ccccc2)c1C(=O)NNC(=S)NC(=O)c1ccc(F)cc1 | 50.7% (active) |
| CC(Oc1ccc(Cl)cc1)C(=O)OCC(=O)Nc1ncc(Cl)cc1Cl (stereo unspecified) | 12.8% |
| c1ccc(C2CNCc3c2ccc2ccccc32)cc1 (stereo unspecified) | 33.8% (active) |
| Nc1c(NCCc2ccccc2)c2ccccc2oc1=O | 18% |
| O=C(CNC(=O)c1ccccc1F)OCC(=O)c1c[nH]c2ccccc12 | -2.93% |
| COc1cc(OC)cc(C(=O)N[C@H](C(=O)OCC(=O)NC(C)c2ccccc2)C(C)C)c1 (stereo partly specified) | 6.73% |
| Cc1cc(C)c2cc(C#N)c(N3CCNCC3)nc2c1 | 3.67% |
| CCCCc1c(-c2ccc(Br)cc2)ncn1CCc1ccccc1OC | 23.5% (active) |
| O=C(Nc1cccc(NC(=O)c2ccc(Br)cc2)c1)c1ccccc1 | 2.95% |
| CN(C)c1ccc(/C=C2\NC(=S)N(Cc3ccccc3)C2=O)cc1 | 71.1% (active) |
| O=C(COC(=O)Cc1ccccc1F)NCCc1ccccc1 | 5.44% |
| O=C(O)C1CC=CCC1C(=O)NCCc1ccccc1 (stereo unspecified) | 3.62% |
| O=C(N[C@H](C(=O)N1CCC[C@H]1C(=O)NCCc1ccccc1Cl)c1ccccc1)c1ccccc1 | 12.2% |
| O=C(NCCc1ccccc1)Oc1ccc(Cl)cc1 | 11% |
| N#Cc1ccc(OCCCN2CCC(C(O)(c3ccccc3)c3ccccc3)CC2)c(F)c1 | 25.9% (active) |
| CCOc1ccc(Br)cc1CSC(=N)N | 27.7% (active) |
| Cc1c(CNCCc2ccccc2)c(C(=O)O)c(C)n1-c1ccccc1 | 6.15% |
| O=[N+]([O-])c1cc(S(=O)(=O)NCCc2ccccn2)ccc1Cl | 0.96% |
| CCN(CC)c1ccc2oc(=O)c(C)nc2c1 | 37.7% (active) |
| O=C(CCCN=C1NS(=O)(=O)c2ccccc21)OCC(=O)c1ccc(F)c(F)c1 | 26.1% (active) |
| O=C(Cc1ccc(Cl)cc1)NC(=S)Nc1ccccc1O | 92.6% (active) |

| Compound | inhibition |
| --- | --- |
| CCCCCc1c(Cc2ccccc2)ncn1CCc1ccccc1OC | 30.6% (active) |
| COc1cccc(-c2cnc(OC(C)(C)C)nc2OC(C)(C)C)c1 | 4.69% |
| c1ccc(Nc2nc(N3CCOCC3)c3ccccc3n2)cc1 | 28.7% (active) |
| CCOC(=O)Cc1csc(NC(=O)Nc2ccccc2)n1 | 26.6% (active) |
| CCc1c(-c2ccccc2OC)ncn1CCc1ccccc1OC | 3.45% |
| O=C(NNC(=S)NC(=O)c1cn(-c2ccccc2)nc1-c1ccccc1)c1ccncc1 | 57.6% (active) |
| Nc1nonc1-n1nnc(C(=O)N/N=C/c2ccc(Cl)cc2)c1-c1ccc2c(c1)OCO2 | -0.91% |
| COC(=O)c1[nH]c2cccc(C)c2c1NC(=O)CN1CCCc2ccccc21 | 22.5% (active) |
| COc1cccc(N(CC(=O)N2CCc3ccccc3C2)S(C)(=O)=O)c1 | 12.7% |
| Nc1cc(OC(=O)c2ccccc2Br)nn1S(=O)(=O)c1ccccc1 | 2.75% |
| CCCCCc1c(-c2ccc(OC)c(OC)c2)ncn1CCc1ccccc1OC | 44.5% (active) |
| Cc1ccc(NC(=O)CCN2CCc3ccccc3C2)cc1 | 10.1% |
| O=C1CCCN2N=C(SCC(=O)Nc3ccc(Br)cc3)SC2=N1 | 20% |
| NC[C@H](Cc1ccccc1)NCCc1cc(C(F)(F)F)cc(C(F)(F)F)c1 | 9.31% |
| CCc1ccc(-c2nn(-c3ccccc3)cc2CSC(=N)N)cc1 | 21.2% |
| S=C(Nc1ccc(Br)cc1)NC1CCN(Cc2ccccc2)CC1 | 23.8% (active) |
| CN(C(=O)CN(CCO)CC(=O)N(C)C(C)(C)Cc1ccccc1)C(C)(C)Cc1ccccc1 | 74.1% (active) |
| c1ccc(CCN2CN=C(Nc3nc4ccccc4o3)NC2)cc1 | -0.52% |
| CN(C)CCCN(C(=O)c1ccc(S(=O)(=O)N2CCCCCC2)cc1)c1nc2ccc(Br)cc2s1 | 43% (active) |
| Nc1c(C(=O)c2cccs2)sc2nsc(SCCN3CCCCC3)c12 | 63% (active) |
| CCCc1cc(C(=O)Nc2ccc(C(=O)OC)cc2)cs1 | 11.2% |
| c1ccc(-c2csc(N3CCc4ccccc4C3)n2)cc1 | 0.61% |
| S=C(NCCCc1cnc[nH]1)NCCCN(Cc1ccc(Cl)c(Cl)c1)c1ccc(Br)cn1 | 48.6% (active) |
| CC(C)(C)CC(=O)Nc1nc(C(N)Cc2ccc(C(F)(F)F)cc2)cs1 (stereo unspecified) | 54.9% (active) |
